TMEM16A inh: mouse TMEM16A channel inhibition, primary screen; Q8BHY3; HEK293 TMEM16A/YFP iodide influx fluorescence, ionomycin; AID 588511; normalized B-score (activity score, 25-100; higher = stronger inhibition) at 10 µM; hit rate 1.2% among 310,000;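 active = ratio plate-corrected score three or more library SD toward inhibition, starting fluorescence score within five deviations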;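 also: score derived from kinetic fluorescence span divided by baseline fluorescence per well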
Target sequence (Q8BHY3 whole entry, looked up): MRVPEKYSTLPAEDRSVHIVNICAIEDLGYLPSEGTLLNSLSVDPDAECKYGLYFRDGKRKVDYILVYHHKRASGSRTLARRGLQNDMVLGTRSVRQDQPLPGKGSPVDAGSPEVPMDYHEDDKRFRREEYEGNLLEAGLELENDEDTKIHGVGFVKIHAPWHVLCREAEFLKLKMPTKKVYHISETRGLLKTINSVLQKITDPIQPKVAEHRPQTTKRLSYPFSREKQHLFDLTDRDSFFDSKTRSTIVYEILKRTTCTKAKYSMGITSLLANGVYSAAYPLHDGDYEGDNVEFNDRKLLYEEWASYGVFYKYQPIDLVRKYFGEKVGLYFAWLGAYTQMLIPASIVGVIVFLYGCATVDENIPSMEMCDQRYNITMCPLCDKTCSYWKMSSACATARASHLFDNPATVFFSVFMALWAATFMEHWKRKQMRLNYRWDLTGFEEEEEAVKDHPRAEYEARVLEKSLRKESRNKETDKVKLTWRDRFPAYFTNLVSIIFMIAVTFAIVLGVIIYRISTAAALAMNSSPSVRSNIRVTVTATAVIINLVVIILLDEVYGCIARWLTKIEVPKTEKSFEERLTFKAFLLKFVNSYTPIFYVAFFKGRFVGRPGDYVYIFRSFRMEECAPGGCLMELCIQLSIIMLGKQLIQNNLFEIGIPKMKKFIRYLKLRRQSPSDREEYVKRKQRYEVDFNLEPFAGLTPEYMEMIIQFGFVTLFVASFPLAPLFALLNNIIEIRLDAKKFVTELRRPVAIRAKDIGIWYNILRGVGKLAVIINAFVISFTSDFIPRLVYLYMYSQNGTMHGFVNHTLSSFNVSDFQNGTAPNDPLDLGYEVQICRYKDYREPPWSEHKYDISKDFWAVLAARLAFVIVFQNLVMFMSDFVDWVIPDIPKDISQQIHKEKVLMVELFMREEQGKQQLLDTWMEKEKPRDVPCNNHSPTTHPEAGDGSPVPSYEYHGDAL
TMEM16A act: mouse TMEM16A channel activation, primary screen; Q8BHY3; HEK293 TMEM16A/YFP-H148Q/I152L, iodide quench fluorescence; hits give low values; B-score at 10 µM; hit rate 0.3% among 340,000; AID 623877;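 active = fluorescence-ratio B-score plate-corrected deviation score at least 3 library SD below zero, with starting fluorescence score within 5 deviations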;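 also: channel opened by trigger with iodide after compound preincubation; score built on the fluorescence ratio of max minus min over baseline; more negative score means more quench and so TMEM16A activation or potentiation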
DNA FID counter: fluorescent intercalator displacement, NS3 helicase counter-screen; hit rate 0.17% among 290,000; inhibition, % at 7.9 µM; AID 1845; DNA fluorescent intercalator displacement, fluorescence; in the data active = inhibition above about 37%;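 also: 0% = vehicle and 100% = reference compound; higher means more ethidium bromide displaced from hairpin DNA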
UBC13 inh: inhibitors of human UBC13 polyubiquitin chain formation | AID 485273 | hit rate 0.47% among 330,000 | TR-FRET | inhibition, % at 20 µM | P61088; in the data active = inhibition above about 45%, passing the limit was not always enough; inconclusive = no clear call, values can overlap the other calls
Apaf1 inhib: inhibitors of human Apaf-1 apoptosome. hit rate 0.71% among 330,000. AID 489030. inhibition, % at 20 µM. reconstituted apoptosome caspase-3 activity, DEVD-Rh110 fluorescence. O14727; active = inhibition of at least 40% at 20 µM;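 also: plate controls were DMSO wells for no effect and DEVD-CHO caspase inhibitor wells for full effect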
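Material: biochemical Apaf-1 apoptosome reconstitution. Medium: Hepes buffer, pH 7.5. Also added: cytochrome c activation, bis-DEVD rhodamine 110 substrate. Timing: 30 min compound preincubation, 50 min activation, room temperature. Measured by: rhodamine 110 fluorescence at Ex 480/Em 540 nm.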
Numbers without * were called inactive; i = inactive; ? = inconclusive; · = no result shown; ! = not confirmed by another sample. Shown are actives, neighbours in structure and some others; about 2.4% of the full set was active somewhere.

SMILES	TMEM16A inh	TMEM16A act	DNA FID counter	UBC13 inh	Apaf1 inhib
CCC(=NCc1ccc(F)cc1)c1c(O)n(C)c(=O)n(C)c1=O	100*	i	-3	-3	1
COc1ccc(OC)c(N2C(=O)/C(=C/c3ccco3)C(=O)NC2=S)c1	i	·	-1	?	73*
Nc1ccccc1-[n+]1c(-c2ccccc2)cc(-c2ccccc2)cc1-c1ccccc1	i	-9*	21	9	-7
Nc1c(C(=O)NC2CCCC2)c2nc3ccccc3nc2n1CC1CCCO1 (centres undefined)	i	i	-9	12	94*
CC(=O)c1c(C)n(Cc2ccccc2Cl)c2ccc(O)cc12	i	i	-4	4	4
c1cncc(CNC2CCCCC2)c1	i	i	-3	-2	-6
CNc1ccc2oc(C[C@H]3O[C@@]4(CC[C@H]3C)O[C@H]([C@H](C)C(=O)c3ccc[nH]3)[C@H](C)C[C@H]4C)nc2c1C(=O)O	100*	-37*	·	-4	5
Nc1cncc(C(=O)O)c1	i	i	-4	4	41*!
CCc1ccc(CN2CCN(C(=O)Cc3ccccc3)CC2)cc1	i	i	-10	-1	10
[O-]c1ccccc1-[n+]1c(-c2ccccc2)cc(-c2ccccc2)cc1-c1ccccc1	100*	i	·	31	21
CCCCCCCn1c(=O)c(C(=O)Nc2cnccn2)c(O)c2ccccc21	i	i	-3	22	-9
CN1/C(=C\C=C\C2=[N+](C)c3ccc4ccccc4c3C2(C)C)C(C)(C)c2ccccc21	i	·	-397	-156	90*
CCOC(=O)COc1ccc2c(c1)c(C(C)=O)c(C)n2Cc1ccccc1	i	-5.5*	-31	10	0
c1ccc2cc(C3N4CCCN34)ccc2c1 (centres undefined)	i	i	-4	3	-3
COC(=O)C1=C(c2ccc(C(C)=O)cc2)C[C@@H]2CC[C@H]1N2C(=O)NCCCOC(C)C	·	i	·	5	2
COc1cc(CCN)ccc1O	i	i	·	6	-7
O=C(NC1CN2CCC1CC2)c1cc(Cl)c([N+](=O)[O-])c2nc[nH]c12 (centres undefined)	i	i	22	-14	1
CCCNC1=C(C)C(=O)C2=C(C1=O)C(COC(N)=O)[C@]1(OC)C3NC3CN21 (some centres undefined)	i	i	-6	-22	57*
O=C(CCNC(=O)N1C[C@H]2C[C@@H](C1)c1cccc(=O)n1C2)Nc1ccc(F)cc1	i	i	-4	-9	-1
O=C1NC(=S)N(c2ccc(F)cc2)C(=O)/C1=C/c1ccco1	i	·	-8	?	70*
CCCCCCn1c(O)c(C(C)=NC)c(=O)[nH]c1=O	i	i	-8	-11	-9
C[n+]1c2ccccc2nc2ccc(NCCO)cc21	i	i	-105	i	94*
CCCN(CC1CC1)CC(O)c1ccccc1 (centres undefined)	i	i	0	5	3
c1ccc(OCC2CO2)cc1 (centres undefined)	·	i	·	1	-3
CC(C)OC(=O)C1C2c3ccccc3C(c3ccccc32)C1C(=O)O (centres undefined)	i	i	-1	-1	2
SMILES	TMEM16A inh	TMEM16A act	DNA FID counter	UBC13 inh	Apaf1 inhib
CCC(=NCCC(c1ccccc1)c1ccccc1)c1c(O)n(C)c(=O)n(C)c1=O	i	i	-1	12	22
c1ccc(-c2[nH]c[n+](CC3CO3)c2-c2ccccc2)cc1 (centres undefined)	i	·	5	19	51*
C[N+]1(C)[C@@H]2CC[C@H]1CC(OC(=O)[C@@H](CO)c1ccccc1)C2 (some centres undefined)	i	i	-2	2	70*
O=c1[nH]c(=O)n(-c2ccccc2F)c(O)c1C=NCCC1=CCCCC1	i	i	-20	3	-4
Cc1ccc(-c2nc(N(C)C3CCN(C)CC3)c3ccccc3n2)cc1	i	i	69*	15	1
C/C(CC(c1ccccc1)c1c(O)c2ccccc2oc1=O)=N\Nc1ccc([N+](=O)[O-])cc1[N+](=O)[O-] (centres undefined)	25*	i	3	-46	5
CCC(=NCCCN(CC)CC)c1c(O)n(C2CCCCC2)c(=O)[nH]c1=O	100*	i	7	4	4
C[N+]1(C)C2CC[C@H]1CC(OC(=O)C(CO)c1ccccc1)C2 (some centres undefined)	i	i	·	-4	-6
CCCCCSc1cc(OC)c(CCN)cc1OC	i	i	39*	22	6
S=P1(Oc2ccccc2)Nc2ccccc2N1	·	i	·	·	·
CN1C(=O)NC(=O)/C(=C\C=C\c2ccccc2[N+](=O)[O-])C1=O	25*	·	-8	-6	8
CCCCCn1c(=O)c(C(=O)Nc2cnccn2)c(O)c2ccccc21	i	-6.5*	-4	30	-6
CCOC(=O)c1c(N)n(CCCOC(=O)c2ccco2)c2nc3ccccc3nc12	i	i	-13	-16	43*
CC(CN(C)C1CCN(C)CC1)c1ccccc1 (centres undefined)	i	i	2	-2	3
CN1OCC2Cn3c(nc4ccccc43)C21 (centres undefined)	i	i	·	3	-2
COc1ccc(OC)c(-n2c(O)c(/C=C3\C=Nc4ccccc43)c(=O)[nH]c2=O)c1	i	i	2	-15	4
Oc1ccccc1-[n+]1c(-c2ccccc2)cc(-c2ccccc2)cc1-c1ccccc1	i	i	·	9	0
C=CCn1c(O)c(C(C)=Nc2ccc(C(=O)O)cc2)c(=O)[nH]c1=O	i	i	-1	-19	-77
COc1ccc(-c2cc(-c3ccccc3)[n+](C)c(-c3ccccc3)c2)cc1	i	i	7	10	5
CC(C)CN1CCN(Cc2ccc(F)cc2Cl)CC1CCO (centres undefined)	i	i	0	-8	-8
Cc1c(C(=O)N2CCC3(CC2)OCCO3)sc2ncnc(N3CCN(c4ccccn4)CC3)c12	i	i	-35	0	-9
COC(=O)C1C2c3ccccc3C(c3ccccc32)C1C(=O)OC (centres undefined)	i	-8.8*	-17	-9	3
C1CNC2NCCNC2N1 (centres undefined)	·	i	1	·	·
CCN1CCN(C(=O)COc2ccc3oc4c(c3c2)CCCC4)CC1	·	i	·	23	6
Cc1ccccc1-[n+]1c(-c2ccccc2)cc(-c2ccccc2)cc1-c1ccccc1	100*	i	·	30	10
Cc1cc2ccccc2c(=O)n1CC(=O)NCC(=O)N1CCC2(CC1)OCCO2	i	i	-1	-6	-9
Cc1ccc2cc(C=C(C#N)C#N)c(Cl)nc2c1	i	i	-1	-10	17

Source: PubChem
